# Columns and labels:
# [1] = system: CT DNA; test: CT DNA binding studies by cyclic voltammetry; design: species or system calf; details: for Epa(f), anodic potential / Epc(f), cathodic potential / Epa(b), anodic potential / Epc(b), cathodic potential: Co(II)/Co(I) couple, DMSO/buffer; for Epa(f), anodic potential / Epc(f), cathodic potential: absence of CT DNA; for Epa(b), anodic potential / Epc(b), cathodic potential: presence of CT DNA; for Kr/Kox, ratio of equilibrium DNA-binding constants of reduced and oxidized form: Eq. S3; for ΔEpa = Epa(b) − Epa(f) / ΔEpc = Epc(b) − Epc(f): shift upon addition of CT DNA
# [2] = system: CT DNA-EB conjugate; test: EB-displacement studies; format: binding, calf; details: for quenching constant kq (EB-DNA): τo = 23 ns
# How it was run: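 CT DNA pre-bound with ethidium bromide in citrate/NaCl buffer, pH 7.0, at room temperature. Test compound was added from a DMSO stock (≤5% v/v DMSO final), and the decrease in EB-DNA emission at 592 nm was monitored. KSV was obtained by Stern-Volmer analysis. kq was calculated from KSV using a literature EB-DNA lifetime τo = 23 ns.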
# [3] = molecular target: T1, bovine serum albumin (BSA) (Bos taurus, UniProt P02769); test: BSA tryptophan fluorescence quenching; format: binding; details: for K(BSA), SA-binding constant: Scatchard equation; for % relative fluorescence intensity (I/Io, %) of BSA remaining: λem 345 nm, % of the initial BSA fluorescence; for kq(BSA), SA-quenching constant: τo = 10^−8 s
# T1 sequence (P02769 25-607): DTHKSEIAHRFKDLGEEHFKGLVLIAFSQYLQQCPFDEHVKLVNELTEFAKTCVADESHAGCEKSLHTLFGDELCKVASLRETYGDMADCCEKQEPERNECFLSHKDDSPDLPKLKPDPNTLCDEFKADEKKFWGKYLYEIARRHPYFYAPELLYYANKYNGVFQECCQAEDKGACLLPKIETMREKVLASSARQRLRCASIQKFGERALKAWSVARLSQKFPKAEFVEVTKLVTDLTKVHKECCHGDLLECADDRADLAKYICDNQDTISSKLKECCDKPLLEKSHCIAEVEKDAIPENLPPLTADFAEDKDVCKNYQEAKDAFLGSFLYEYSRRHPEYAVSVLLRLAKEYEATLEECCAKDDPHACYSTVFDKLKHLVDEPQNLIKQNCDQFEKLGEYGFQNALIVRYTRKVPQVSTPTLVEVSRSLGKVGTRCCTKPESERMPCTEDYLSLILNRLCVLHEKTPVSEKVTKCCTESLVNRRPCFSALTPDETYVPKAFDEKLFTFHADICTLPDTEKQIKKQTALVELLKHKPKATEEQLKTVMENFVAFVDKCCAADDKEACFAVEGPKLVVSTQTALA
# [4] = molecular target: T2, human serum albumin (HSA) (Homo sapiens, UniProt P02768); test: HSA tryptophan fluorescence quenching; format: binding; details: for K(HSA), SA-binding constant: Scatchard equation; for % relative fluorescence intensity (I/Io, %) of HSA remaining: λem 340 nm, % of the initial HSA fluorescence; for kq(HSA), SA-quenching constant: τo = 10^−8 s
# T2 sequence (P02768 25-609): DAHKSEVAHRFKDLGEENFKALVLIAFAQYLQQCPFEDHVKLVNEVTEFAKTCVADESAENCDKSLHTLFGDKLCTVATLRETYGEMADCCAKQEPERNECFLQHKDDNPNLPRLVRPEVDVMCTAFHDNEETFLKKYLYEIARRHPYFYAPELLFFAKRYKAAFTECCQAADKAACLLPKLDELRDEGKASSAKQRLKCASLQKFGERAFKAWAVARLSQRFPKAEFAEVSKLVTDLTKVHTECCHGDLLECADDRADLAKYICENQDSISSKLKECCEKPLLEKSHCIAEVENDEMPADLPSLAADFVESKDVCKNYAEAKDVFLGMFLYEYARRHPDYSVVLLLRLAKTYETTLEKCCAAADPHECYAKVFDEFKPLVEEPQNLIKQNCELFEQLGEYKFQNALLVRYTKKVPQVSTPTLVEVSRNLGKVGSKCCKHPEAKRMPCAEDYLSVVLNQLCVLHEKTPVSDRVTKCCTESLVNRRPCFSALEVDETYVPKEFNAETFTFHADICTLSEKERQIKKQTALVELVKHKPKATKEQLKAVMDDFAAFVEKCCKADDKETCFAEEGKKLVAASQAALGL
# [5] = molecular target: T1, bovine serum albumin (BSA); test: BSA competitive studies with site-markers warfarin and ibuprofen; format: binding; details: for BSA-binding constant K, marker: ibuprofen: presence of ibuprofen; for BSA-binding constant K, marker: warfarin: presence of warfarin; for BSA binding site from competition with site-markers: change of K(BSA) with warfarin / ibuprofen
# [6] = molecular target: T2, human serum albumin (HSA); test: HSA competitive studies with site-markers warfarin and ibuprofen; format: binding; details: for HSA-binding constant K, marker: ibuprofen: presence of ibuprofen; for HSA-binding constant K, marker: warfarin: presence of warfarin
# [7] = Solubility and stability of the isolated complexes; format: physicochemical
Substance,"Epa(f), anodic potential [1] [mV]","Epc(f), cathodic potential [1] [mV]","Epa(b), anodic potential [1] [mV]","Epc(b), cathodic potential [1] [mV]","Kr/Kox, ratio of equilibrium DNA-binding constants of reduced and oxidized form [1]",ΔEpa = Epa(b) − Epa(f) [1],ΔEpc = Epc(b) − Epc(f) [1],Stern-Volmer constant KSV (EB-DNA) [2],quenching constant kq (EB-DNA) [2],"K(BSA), SA-binding constant [3]","% relative fluorescence intensity (I/Io, %) of BSA remaining [3] [%]","kq(BSA), SA-quenching constant [3]","K(HSA), SA-binding constant [4]","% relative fluorescence intensity (I/Io, %) of HSA remaining [4] [%]","kq(HSA), SA-quenching constant [4]","BSA-binding constant K, no marker [5]","BSA-binding constant K, marker: ibuprofen [5]","BSA-binding constant K, marker: warfarin [5]","HSA-binding constant K, no marker [6]","HSA-binding constant K, marker: ibuprofen [6]",further results
"[Co(indo-O,O′)2(phen)] [complex 4]",−440,−720,−500,−680,0.84,−60 mV,+40 mV,1.76(±0.04) × 10^5 M^−1,7.65(±0.17) × 10^12 M^−1 s^−1,4.27(±0.22) × 10^5 M^−1,26.5,1.37(±0.06) × 10^13 M^−1 s^−1,7.37(±0.35) × 10^5 M^−1,21.2,1.83(±0.12) × 10^13 M^−1 s^−1,4.27(±0.22) × 10^5 M^−1,1.19(±0.05) × 10^5 M^−1,2.23(±0.08) × 10^5 M^−1,1.20(±0.05) × 10^6 M^−1,3.42(±0.11) × 10^5 M^−1,"HSA-binding constant K, marker: warfarin [6]: 5.72(±0.18) × 10^5 M^−1; HSA binding site from competition with site-markers ([6]; change of K(HSA) with warfarin / ibuprofen): evident preference for the Sudlow's site 2 in subdomain IIIA; Solubility [7]: soluble in DMSO and DMF"
"[Co2(μ-indo-O,O′)2(indo-O)2(bipy)2(μ-H2O)]·3.3MeOH [complex 2]",−475,−712,−520,−675,0.93,−45 mV,+37 mV,1.63(±0.05) × 10^5 M^−1,7.07(±0.20) × 10^12 M^−1 s^−1,6.77(±0.26) × 10^5 M^−1,7.2,7.14(±0.12) × 10^13 M^−1 s^−1,1.20(±0.05) × 10^6 M^−1,5.1,8.49(±0.25) × 10^13 M^−1 s^−1,6.77(±0.26) × 10^5 M^−1,3.50(±0.13) × 10^5 M^−1,5.48(±0.13) × 10^5 M^−1,8.82(±0.30) × 10^5 M^−1,1.41(±0.09) × 10^5 M^−1,"BSA binding site from competition with site-markers [5]: preference for the Sudlow's site 2 in subdomain IIIA; HSA-binding constant K, marker: warfarin [6]: 4.62(±0.16) × 10^5 M^−1; Solubility [7]: soluble in DMSO and DMF"
[Co(indo-O)2(H2O)2(μ-Cl)]n·n(MeOH·H2O) [complex 1],−495,−690,−480,−700,1.04,+15 mV,−10 mV,1.39(±0.05) × 10^5 M^−1,6.03(±0.23) × 10^12 M^−1 s^−1,3.72(±0.12) × 10^5 M^−1,33.5,1.04(±0.07) × 10^13 M^−1 s^−1,7.06(±0.31) × 10^5 M^−1,28.8,9.01(±0.28) × 10^12 M^−1 s^−1,3.72(±0.12) × 10^5 M^−1,1.56(±0.08) × 10^5 M^−1,4.50(±0.24) × 10^5 M^−1,7.06(±0.31) × 10^5 M^−1,2.72(±0.10) × 10^5 M^−1,"BSA binding site from competition with site-markers [5]: preference for the Sudlow's site 2 in subdomain IIIA; HSA-binding constant K, marker: warfarin [6]: 4.18(±0.11) × 10^5 M^−1; Solubility [7]: soluble in DMSO and DMF"

# From paper PMC7416082 (Journal of Inorganic Biochemistry, 2020)
